The results in this text go back to ChEMBL document CHEMBL4385647, “Design, synthesis and biological evaluation of 3-hydroxyquinazoline-2,4(1H,3H)-diones as dual inhibitors of HIV-1 reverse transcriptase-associated RNase H and integrase” (Bioorg Med Chem, 2019).

The source made the active and inactive calls. The rule behind the calls is not given here.

In series [1] the test system is Human immunodeficiency virus 1. The experiment in a line: Antiviral activity against HIV1 3B infected in human MT4 cells incubated for 5 days by MTT assay. It is filed as functional, organism-based. The settings on record: Human immunodeficiency virus 1, 3B, MT4, 120 h. Put shortly: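 MT-4 cells resuspended at 6×10^5 cells/mL and infected with 100-300 CCID50 of HIV-1 IIIB or HIV-2 ROD. Serial five-fold compound dilutions were tested in triplicate wells. After 5 days, viability was measured by MTT reduction with absorbance read at 540 and 690 nm, using the median OD of two or three wells.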
(In general: Formazan colour is commonly taken as a measure of viable cells.)

For series [2], the target named is Human immunodeficiency virus type 1 reverse transcriptase (Human immunodeficiency virus 1, UniProt Q72547). Nature of the series: Inhibition of HIV1 reverse transcriptase RNase H activity expressed in Escherichia coli using 32P-labeled template 31Trna RNA and DNA oligonucleotide 21P.
A short description of series [3]: Cytotoxicity in mock-infected human MT4 cells assessed as reduction in cell viability incubated for 5 days by MTT assay. It is filed as cell-based. Put shortly:
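Mock-infected MT-4 cells at 6×10^5 cells/mL were exposed to serial five-fold compound dilutions in triplicate wells in parallel with the infected series. After 5 days, viability was read by MTT at 540 and 690 nm from the median OD of two or three wells.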

The nature of series [4]: Apparent permeability in human Caco2 cells by LC analysis. Type of series: ADME, cell-based. Conditions: Caco-2. Put shortly: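 Transport was measured across Caco-2 cell monolayers, with nadolol and metoprolol as controls. Papp (cm/s) was calculated as (dCr/dt)×Vr/(A×C0), where dCr/dt is the cumulative receiver-chamber concentration over time.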
(Passage across Caco-2 layers is used to estimate intestinal permeability.)

The target in series [5] is T1, Human immunodeficiency virus type 1 integrase (Human immunodeficiency virus 1, UniProt Q7ZJM1). Nature of the series: Inhibition of strand transfer activity of HIV1 integrase expressed in Escherichia coli using DNA complexes containing 32P-labeled INT1ST and non-labeled INT2.
For series [6], the target named is Human immunodeficiency virus type 1 integrase (Human immunodeficiency virus 1) (UniProt Q7ZJM1). Nature of the series: Inhibition of strand transfer activity of HIV1 integrase expressed in Escherichia coli at 10 uM using DNA complexes containing 32P-labeled INT1ST and non-labeled INT2. In outline: (§1)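 Wild-type HIV-1 IN, expressed in E. coli, was assayed for strand transfer with DNA complexes of 32P-labeled INT1ST and unlabeled INT2 at 1% DMSO. Percent inhibition was measured at […].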

Series [7] has the same target. Nature of the series: Inhibition of strand transfer activity of HIV1 integrase expressed in Escherichia coli at 0.1 to 10 uM using DNA complexes containing 32P-labeled INT1ST and non-labeled INT2. In outline: as §1
A short description of series [8]: Inhibition of HIV reverse transcriptase RNase H activity. Set-up: species or system Human immunodeficiency virus. Put shortly: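 Wild-type HIV-1 BH10 RT (20-40 nM), expressed in E. coli, was incubated at 37°C in 50 mM Tris-HCl pH 8.0, 50 mM NaCl, 5 mM MgCl2 and 5% DMSO. Cleaved substrate was quantified over 0.2-100 μM compound against a DMSO-only control. IC50 was taken from dose-response curves.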

For series [9], the target named is T1, Human immunodeficiency virus type 1 integrase. Nature of the series: Inhibition of HIV integrase strand transfer activity.

Sequence of Human immunodeficiency virus type 1 integrase (Human immunodeficiency virus 1) (Q7ZJM1 as listed by the source): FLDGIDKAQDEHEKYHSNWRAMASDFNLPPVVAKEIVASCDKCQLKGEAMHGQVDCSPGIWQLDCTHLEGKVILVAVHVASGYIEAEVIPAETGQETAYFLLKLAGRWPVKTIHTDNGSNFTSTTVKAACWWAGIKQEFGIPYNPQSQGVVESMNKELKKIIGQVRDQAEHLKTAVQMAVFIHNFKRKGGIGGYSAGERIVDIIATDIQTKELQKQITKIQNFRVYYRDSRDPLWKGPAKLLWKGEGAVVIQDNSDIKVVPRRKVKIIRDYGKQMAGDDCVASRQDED
T1 sequence (Q7ZJM1 whole entry): as the sequence (Q7ZJM1 as listed by the source) above

`O=C(Nc1ccc2c(=O)n(O)c(=O)[nH]c2c1)c1ccccc1` showed an EC50 in series [1] greater than 36.6 µM. This compound also came in with an IC50 in [2] of 2.52 µM. Further, in series [3], the CC50 at 120 h amounted to 36.6 µM.

For `O=C(Nc1ccc2c(=O)n(O)c(=O)[nH]c2c1)c1cccc(F)c1`, the EC50 in series [1] was greater than 39.8 µM. In addition, in series [2], the IC50 was 3.73 µM. Also, the CC50 at 120 h in [3] was found to be 39.8 µM.

Consider `O=c1[nH]c2ccc(NS(=O)(=O)c3ccc4ccccc4c3)cc2c(=O)n1O`, for which, in series [4], the Papp is less than 0.19 ×10⁻⁶ cm/s. In addition, the values for the IC50 in series [5] and in [2] were 0.85 µM and 0.41 µM, respectively. In series [1], the EC50 is greater than 208 µM. In addition, the CC50 at 120 h in series [3] was 208 µM.

`Cc1cc(C)c(S(=O)(=O)Nc2ccc3c(=O)n(O)c(=O)[nH]c3c2)c(C)c1` gave an EC50 in series [1] greater than 154 µM. In series [2], the IC50 came to 3.24 µM. Further, the CC50 at 120 h in [3] is 154 µM.

As for `O=c1[nH]c2cc(NS(=O)(=O)c3ccc(-c4ccccc4)cc3)ccc2c(=O)n1O`, the EC50 in series [1] is greater than 305 µM. In addition, in series [2], the IC50 stood at 11.7 µM. Moreover, the half-maximal cytotoxic concentration (CC50) at 120 h in [3] is greater than 305 µM.

The compound `O=c1[nH]c2cc(NS(=O)(=O)c3ccc4ccccc4c3)ccc2c(=O)n1O` had an inhibition in [6] of 50 to 60%. For the same compound, in series [7], the inhibition entry is “Active”. The EC50 in series [1] is greater than 220 µM. Also, it took 20.1 µM to reach half-maximal inhibition in series [2] (IC50). In addition, the CC50 at 120 h in series [3] came to 220 µM.

In the case of `CC(C)(C)NCC(O)COc1cccc2c1CC(O)C(O)C2` (stereo unspecified) [NADOLOL], the Papp in series [4] was 0.09 ×10⁻⁶ cm/s.

Consider `Cc1cccc(S(=O)(=O)Nc2ccc3c(=O)n(O)c(=O)[nH]c3c2)c1`, for which, in [1], the EC50 was greater than 310 µM. The midpoint of inhibition in [2], the IC50, lay at 4.1 µM. In addition, the CC50 at 120 h in series [3] is 310 µM.

In turn, `NCc1ccc(-c2ccc(Cc3cc(=O)n(O)c4ncccc34)cc2)cc1` registered an IC50 in series [8] of 0.045 µM.

Take `Cc1nnc(C(=O)NC(C)(C)c2nc(C(=O)NCc3ccc(F)cc3)c(O)c(=O)n2C)o1`: the EC50 in [1] was found to be 0.015 µM. In [3], the CC50 at 120 h worked out at 6.51 µM.

Take `O=c1[nH]c2cc(NS(=O)(=O)c3cccc(C(F)(F)F)c3)ccc2c(=O)n1O`: the EC50 in series [1] was greater than 80.2 µM. Further, in series [2], the IC50 came out at 5.33 µM. In [3], the CC50 at 120 h stood at 80.2 µM.

As for `COCCc1ccc(OCC(O)CNC(C)C)cc1` (stereo unspecified) [METOPROLOL], the Papp in series [4] amounted to 14.7 ×10⁻⁶ cm/s.

In the case of `CC(C)c1ccc(O)c(=O)c(O)c1` [BETA-THUJAPLICINOL], the IC50 worked out at 3.8 µM in [8] and 1.98 µM in series [2]. In addition, in series [1], the EC50 is greater than 2.83 µM. Moreover, the CC50 at 120 h in series [3] is 2.83 µM.

Consider `NS(=O)(=O)c1ccc(-c2ccc(Cn3cc(O)c(=O)c(C(=O)O)c3)cc2)cc1`, for which the IC50 in series [8] came to 0.65 µM.

With `O=C(Nc1ccc2c(=O)n(O)c(=O)[nH]c2c1)c1ccc(C(F)(F)F)cc1`, the EC50 in series [1] is greater than 316 µM. The same compound yielded an IC50 in series [2] of 6.09 µM. Moreover, in series [3], the CC50 at 120 h turned out to be 316 µM.

For the compound `COc1ccc(Cc2nc(O)c(O)c(C(=O)O)n2)cc1Br`, the IC50 in series [8] was determined as 1.4 µM.

Regarding `O=c1[nH]c2cc(NS(=O)(=O)c3ccc(F)cc3)ccc2c(=O)n1O`, the EC50 in series [1] was greater than 356 µM. For the same compound, the IC50 in series [2] turned out to be 5.68 µM. The CC50 at 120 h in series [3] was greater than 356 µM.

`O=c1[nH]c2ccc(NS(=O)(=O)c3ccc(F)cc3)cc2c(=O)n1O` came in with an EC50 in series [1] greater than 199 µM. In series [2], the concentration for half-maximal inhibition (IC50) stood at 2.25 µM. Also, the CC50 at 120 h in series [3] is 199 µM.

In [1], `O=c1[nH]c2ccc(NS(=O)(=O)c3cccc(C(F)(F)F)c3)cc2c(=O)n1O` registered a 50% effective concentration (EC50) greater than 176 µM. Further, inhibition in [2] was half-maximal at 2 µM (IC50). Moreover, the CC50 at 120 h in [3] was determined as 176 µM.

`O=c1[nH]c2ccc(NS(=O)(=O)c3ccccc3)cc2c(=O)n1O` registered an EC50 in series [1] greater than 213 µM. Besides, half-maximal inhibition in series [2] (IC50) required 1.19 µM. Further, the CC50 at 120 h in series [3] turned out to be 213 µM.

`O=C(NCc1c(F)cc(F)cc1F)c1cn2c(c(O)c1=O)C(=O)N1[C@H]3CC[C@H](C3)O[C@@H]1C2` [BICTEGRAVIR]: in [9], half-maximal inhibition (IC50) was put at 0.0075 µM.

On to `O=C(Nc1ccc2[nH]c(=O)n(O)c(=O)c2c1)c1ccccc1F`, for which the EC50 in [1] was greater than 168 µM. Moreover, in series [2], the IC50 worked out at 4.29 µM. Besides, the CC50 at 120 h in series [3] is 168 µM.

In turn, `O=C(Nc1ccc2c(=O)n(O)c(=O)[nH]c2c1)c1ccc(F)cc1` showed an EC50 in series [1] greater than 43 µM. Further, in [2], inhibition was half-maximal at 3.73 µM (IC50). For the same compound, the CC50 at 120 h in [3] was 43 µM.

On to `O=C1Cc2cc(Cc3ccc(-c4ccccc4)cc3)ccc2C(=O)N1O`, for which half-maximal inhibition in [8] (IC50) required 0.8 µM.

In series [6], `CC(C)(C)c1ccc(S(=O)(=O)Nc2ccc3c(=O)n(O)c(=O)[nH]c3c2)cc1` gave an inhibition of 50 to 60%. The inhibition result in series [7] is “Active”. This compound gave an EC50 in [1] greater than 307 µM. In [2], this compound showed an IC50 of 5.88 µM. Besides, the CC50 at 120 h in series [3] worked out at 307 µM.

On to `CCOC(=O)C(=O)CC(=O)/C=C/c1cccn1Cc1ccccc1Cl`, for which inhibition in [8] was half-maximal at 7.3 µM (IC50).

`Cc1ccc(C(=O)Nc2ccc3c(=O)n(O)c(=O)[nH]c3c2)cc1` registered an EC50 in [1] greater than 10.9 µM. In series [2], this compound came in with an IC50 of 2.74 µM. In addition, the CC50 at 120 h in series [3] came to 10.9 µM.

The term EC50 denotes the midpoint of the concentration-response curve. Broadly, the IC50 is the concentration that inhibits the measured activity by half. By CC50 is commonly meant the concentration that lowers cell viability or growth by half. As a reminder, the Papp is a coefficient for how fast a substance crosses the barrier. Usually inhibition stands for how much of the control response was suppressed.
